Results as given in ChEMBL document CHEMBL4229458, “Lipid accumulation inhibitory activities of novel isoxazole-based chenodeoxycholic acids: Design, synthesis and preliminary mechanism study” (Bioorg Med Chem Lett, 2018).
Calls of active or inactive are those of the source. The calls are words filed in the database; no cut-off is given here.

Key:
3T3-L1 [1] = experiment: Cytotoxicity against mouse 3T3L1 cells assessed as decrease in cell viability at 40 uM after 48 hrs by MTT assay; type: cell-based; settings: 3t3-l1, 48 h
In short: (§1)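 3T3-L1 preadipocytes given 5, 10, 20 and 40 μM for 48 h, with 1% DMSO as control. Viability measured by MTT. Mean ± SD of two independent experiments.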

3T3-L1 [2] = experiment: Cytotoxicity against mouse 3T3L1 cells assessed as decrease in cell viability at 10 uM after 48 hrs by MTT assay; type: cell-based; settings: 3t3-l1, 48 h; in short: as §1
3T3-L1 [3] = experiment: Inhibition of lipid accumulation in mouse 3T3L1 cells at 10 uM by oil red o staining-based assay; type: functional
In short: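 3T3-L1 preadipocytes differentiated for 6 days into mature adipocytes, then treated at 10 μM. Intracellular lipid stained with Oil Red O and quantified relative to vehicle. Mean ± SD of two independent experiments.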

HepG2 = experiment: Cytotoxicity against human HepG2 cells assessed as decrease in cell viability at 5 to 80 uM after 48 hrs by MTT assay; type: cell-based; settings: hepg2, 48 h
In short: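 HepG2 cells exposed to 5, 10, 20, 40 and 80 μM for 48 h. Viability read by MTT.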

[4] = molecular target: T1, Bile acid receptor (Homo sapiens) (UniProt Q96RI1); experiment: Activation of FXR in human HepG2 cells assessed as upregulation of FXR mRNA expression at 10 uM by RT-PCR method; type: cell-based
T1 sequence (whole entry): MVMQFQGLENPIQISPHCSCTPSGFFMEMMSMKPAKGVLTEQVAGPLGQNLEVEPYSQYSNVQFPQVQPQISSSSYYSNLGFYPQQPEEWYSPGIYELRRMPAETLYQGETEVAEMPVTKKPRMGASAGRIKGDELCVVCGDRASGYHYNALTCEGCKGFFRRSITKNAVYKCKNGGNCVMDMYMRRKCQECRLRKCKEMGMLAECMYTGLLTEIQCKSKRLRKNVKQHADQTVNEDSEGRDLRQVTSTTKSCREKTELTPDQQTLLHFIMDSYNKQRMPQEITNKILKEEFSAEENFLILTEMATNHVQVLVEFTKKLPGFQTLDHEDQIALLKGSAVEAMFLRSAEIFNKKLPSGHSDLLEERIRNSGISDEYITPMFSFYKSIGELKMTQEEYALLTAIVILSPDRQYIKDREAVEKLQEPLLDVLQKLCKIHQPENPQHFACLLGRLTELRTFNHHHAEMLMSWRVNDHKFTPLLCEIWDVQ
In short: (§2)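 HepG2 cells treated at 10 μM. mRNA of FXR, SHP and SREBP-1c quantified by real-time PCR against vehicle (0.1% DMSO). Mean ± SEM, n = 3.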

[5] = molecular target: T1, Bile acid receptor (Homo sapiens); experiment: Activation of FXR in human HepG2 cells assessed as downregulation of SREBP-1c mRNA expression at 10 uM by RT-PCR method; type: cell-based; in short: as §2
[6] = molecular target: T1, Bile acid receptor (Homo sapiens); experiment: Activation of FXR in human HepG2 cells assessed as upregulation of SHP mRNA expression at 10 uM by RT-PCR method; type: cell-based; in short: as §2

In the case of `Cc1noc(C)c1C(=O)N[C@H]1CC[C@@]2(C)[C@@H](C1)C[C@@H](O)[C@@H]1[C@@H]2CC[C@]2(C)[C@@H]([C@H](C)CCC(=O)Nc3ccc(F)cc3)CC[C@@H]12`, the Activity (3T3-L1 [1]) is reported as “Non-Toxic”, the Activity (3T3-L1 [2]) is reported as “Non-Toxic” and the inhibition (3T3-L1 [3]) is reported as “Active”.

In the case of `CNC(=O)CC[C@@H](C)[C@H]1CC[C@H]2[C@@H]3[C@H](O)C[C@@H]4C[C@@H](NC(=O)c5c(C)noc5C)CC[C@]4(C)[C@H]3CC[C@]12C`, the Activity (3T3-L1 [1]) is reported as “Non-Toxic”, the Activity (3T3-L1 [2]) is reported as “Non-Toxic” and the inhibition at 10 µM (3T3-L1 [3]) is reported as 30.5%. For the same compound, the Activity (HepG2) was “Non-Toxic”, the Activity [4] was “Active” and the Activity [5] was “Active”. The Activity [6] was “Active”.

With `CC(=O)Nc1ccc(NC(=O)CC[C@@H](C)[C@H]2CC[C@H]3[C@@H]4[C@H](O)C[C@@H]5C[C@@H](NC(=O)c6c(C)noc6C)CC[C@]5(C)[C@H]4CC[C@]23C)cc1` the Activity (3T3-L1 [1]) was “Toxic”, the Activity (3T3-L1 [2]) was “Non-Toxic” and the inhibition (3T3-L1 [3]) was “Active”.

With `Cc1noc(C)c1C(=O)N[C@H]1CC[C@@]2(C)[C@@H](C1)C[C@@H](O)[C@@H]1[C@@H]2CC[C@]2(C)[C@@H]([C@H](C)CCC(=O)Nc3cccc(Cl)c3)CC[C@@H]12` the Activity (3T3-L1 [1]) was “Non-Toxic”, the Activity (3T3-L1 [2]) was “Non-Toxic” and the inhibition (3T3-L1 [3]) was “Active”.

For `Cc1noc(C)c1C(=O)N[C@H]1CC[C@@]2(C)[C@@H](C1)C[C@@H](O)[C@@H]1[C@@H]2CC[C@]2(C)[C@@H]([C@H](C)CCC(=O)NCC(=O)O)CC[C@@H]12`, the Activity (3T3-L1 [1]) was “Non-Toxic”, the Activity (3T3-L1 [2]) was “Non-Toxic” and the inhibition (3T3-L1 [3]) was “Active”.

For `C[C@H](CCC(=O)O)[C@H]1CC[C@H]2[C@@H]3[C@H](O)C[C@@H]4C[C@H](O)CC[C@]4(C)[C@H]3CC[C@]12C`, the inhibition (3T3-L1 [3]) was “Active”.

`Cc1noc(C)c1C(=O)N[C@H]1CC[C@@]2(C)[C@@H](C1)C[C@@H](O)[C@@H]1[C@@H]2CC[C@]2(C)[C@@H]([C@H](C)CCC(=O)Nc3ccc(Cl)cc3)CC[C@@H]12` was tested, and the Activity (3T3-L1 [1]) was “Non-Toxic”, the Activity (3T3-L1 [2]) was “Non-Toxic” and the inhibition (3T3-L1 [3]) was “Active”.

In the case of `COC(=O)CC[C@@H](C)[C@H]1CC[C@H]2[C@@H]3[C@H](O)C[C@@H]4C[C@@H](NC(=O)c5c(C)noc5C)CC[C@]4(C)[C@H]3CC[C@]12C`, the Activity (3T3-L1 [1]) is reported as “Non-Toxic”, the Activity (3T3-L1 [2]) is reported as “Non-Toxic” and the inhibition (3T3-L1 [3]) is reported as “Active”.

For `Cc1noc(C)c1C(=O)N[C@H]1CC[C@@]2(C)[C@@H](C1)C[C@@H](O)[C@@H]1[C@@H]2CC[C@]2(C)[C@@H]([C@H](C)CCC(N)=O)CC[C@@H]12`, the Activity (3T3-L1 [1]) was “Non-Toxic”, the Activity (3T3-L1 [2]) was “Non-Toxic” and the inhibition (3T3-L1 [3]) was “Active”.

`CC(C)c1onc(-c2c(Cl)cccc2Cl)c1COc1ccc(/C=C/c2cccc(C(=O)O)c2)c(Cl)c1` was tested, and the Activity (HepG2) was “Non-Toxic”, the Activity [4] was “Active” and the Activity [5] was “Active”. For the same compound, the Activity [6] was “Active”.

For `CCNC(=O)CC[C@@H](C)[C@H]1CC[C@H]2[C@@H]3[C@H](O)C[C@@H]4C[C@@H](NC(=O)c5c(C)noc5C)CC[C@]4(C)[C@H]3CC[C@]12C`, the Activity (3T3-L1 [1]) was “Non-Toxic”, the Activity (3T3-L1 [2]) was “Non-Toxic” and the inhibition (3T3-L1 [3]) was “Active”.

For `Cc1noc(C)c1C(=O)N[C@H]1CC[C@@]2(C)[C@@H](C1)C[C@@H](O)[C@@H]1[C@@H]2CC[C@]2(C)[C@@H]([C@H](C)CCC(=O)O)CC[C@@H]12`, the Activity (3T3-L1 [1]) was “Non-Toxic”, the Activity (3T3-L1 [2]) was “Non-Toxic” and the inhibition (3T3-L1 [3]) was “Active”.
